Compound activity deposited in PubChem by several laboratories.
Hits are enriched below; roughly 2.2% of the tested compounds scored in any of these assays.
NadD inh: NadD (S. aureus) enzyme inhibition | purified NadD enzyme, colorimetric absorbance read-out | inhibition, % at 20 µM | hit rate 0.78% among 360,000; in the data active means inhibition above about 26%
ARFGAP1 inh: rat ARFGAP1 inhibition. hit rate 0.26% among 360,000. Q62848. Arfgap1-stimulated ARF1 GTP hydrolysis, GDP FP detection. inhibition, % at 16.5 µM;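 active means inhibition above a per-plate limit, mean inhibition of low control wells plus 3 SD, cut at about 25% in these data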
Target sequence (Q62848 1-136 limits assumed): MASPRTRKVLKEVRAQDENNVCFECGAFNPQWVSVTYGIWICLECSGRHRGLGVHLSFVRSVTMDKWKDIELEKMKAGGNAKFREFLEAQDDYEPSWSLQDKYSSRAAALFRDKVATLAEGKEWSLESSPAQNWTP
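Material: rat Arfgap1 catalytic domain, aa 1-136; also added: human ARF1(Δ1-17)-GTP substrate; compound dosing: one concentration, 16.5 µM, DMSO 1.26%; incubation: GTP hydrolysis reaction 2 h at 25 °C; measured by: Tracer-displacement fluorescence polarization with EDTA stop, 620/688 nm; evaluation: % inhibition from polarization; repeats: one replicate per compound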
rCAG binder: molecules binding r(CAG) RNA repeats; r(CAG) RNA repeat, TO-PRO-1 dye displacement fluorescence; inhibition, % at 3 µM; hit rate 1.3% among 370,000;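 active means inhibition above the plate cutoff, the mean of all test compounds on that plate plus 3 SD, cut at about 35% in these data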;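 further: higher means more dye released from RNA so lower well fluorescence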
ASAP1 GAP inh: ASAP1 ArfGAP inhibition; ASAP1-stimulated ARF1 GTP hydrolysis, GDP FP detection; hit rate 0.19% among 360,000; Q9ULH1; inhibition, % at 16.5 µM; in the data active means inhibition above about 25%
Target sequence (Q9ULH1 325-724 limits assumed): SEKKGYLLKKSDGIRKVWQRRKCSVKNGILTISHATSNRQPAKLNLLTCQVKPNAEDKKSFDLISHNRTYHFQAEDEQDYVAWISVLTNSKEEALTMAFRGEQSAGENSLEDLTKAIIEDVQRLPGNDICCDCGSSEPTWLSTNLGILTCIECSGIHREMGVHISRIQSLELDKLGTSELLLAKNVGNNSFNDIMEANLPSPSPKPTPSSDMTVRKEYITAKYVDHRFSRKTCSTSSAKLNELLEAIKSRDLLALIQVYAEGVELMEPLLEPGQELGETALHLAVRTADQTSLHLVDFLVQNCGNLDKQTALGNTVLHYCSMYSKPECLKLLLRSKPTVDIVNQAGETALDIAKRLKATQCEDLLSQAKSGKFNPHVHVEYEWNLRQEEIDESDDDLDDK
rCAG bind conf: r(CAG) RNA repeat binding, confirmation. TO-PRO-1 dye displacement fluorescence. hit rate 70% among 4,300. inhibition, % at 3 µM. AID 652065. shares compounds with rCAG binder;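 active means inhibition above a per-plate cutoff, the mean inhibition of sample wells plus 3 SD, cut at about 35% in these data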;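 further: loss of TO-PRO-1 fluorescence as compound displaces dye from 1x1 AA loop RNA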
dCAG dye counter: disrupts DNA CAG TO-PRO-1 complex, flagging rCAG hits | AID 652068 | inhibition, % at 3 µM | shares compounds with rCAG binder | hit rate 94% among 4,300 | d(CAG) DNA oligo TO-PRO-1 dye displacement, fluorescence;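 active means inhibition above its plate's cutoff, the mean test-well inhibition plus 3 SD, cut at about 4.8% in these data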;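 further: hits displace the dye from DNA and so lower well fluorescence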
DNA CAG DR: DNA CAG dye complex inhibition, dose response counter-screen; shares compounds with rCAG binder; DNA CAG/GTC duplex TO-PRO-1 dye displacement fluorescence; IC50, µM; hit rate 20% among 250; in the data active means IC50 below about 10 µM
Numbers stand for hits; n = inactive; x = no result shown.

SMILES	NadD inh	ARFGAP1 inh	rCAG binder	ASAP1 GAP inh	rCAG bind conf	dCAG dye counter	others
Cc1cccc2sc(NNC(=O)c3ccc(S(=O)(=O)N4CCCC(C)C4)cc3)nc12 (stereo not drawn)	n	n	53.2	n	45.4	19.3
CC1CCCN(S(=O)(=O)c2ccc(C(=O)Nc3nnc(-c4ccco4)o3)cc2)C1 (stereo not drawn)	n	n	41	n	38	13
COc1ccc(C2c3[nH]c4ccccc4c3C[C@H]3C(=O)N(c4ccccc4C(=O)N4CCC[C@H]4C(=O)O)C(=O)N23)cc1 (stereo partly drawn)	n	n	37	n	51	16
Cc1noc(NS(=O)(=O)c2ccc(NC(=O)Nc3ccc(Cl)c(Cl)c3)cc2)c1C	n	n	91	n	83	53
COC(=O)C1=C(C)N(CC(C)C)C(=S)NC1c1ccc(-c2ccccc2)cc1 (stereo not drawn)	x	n	n	n	x	x
CC1(C(=O)NS(=O)(=O)c2ccc3c(c2)CCO3)CCN1C(=O)C1(c2ccc(Cl)cc2)CC1 (stereo not drawn)	n	n	n	n	x	x
COc1cc(/C=C(\C#N)C(=O)Nc2ccccc2C(=O)O)cc(Cl)c1OC	n	n	47	n	77	41
O=C1NC(=O)/C(=C/c2ccccc2OCc2ccccc2)S1	n	n	67	n	60	16
Cc1ccc2[nH]c(C(=O)O)c(NC(=O)CN3CCN(c4cccc(C)c4C)CC3)c2c1	n	n	65	n	69	28
O=C(CCCN1C(=O)/C(=C\c2ccco2)SC1=S)Nc1ccc2ccccc2c1	n	n	n	n	x	x
O=C(COc1ccccc1F)Nc1cc(S(=O)(=O)Nc2cccc(Cl)c2)ccc1O	n	n	64	n	56	22
Cc1ccc(C(=O)NNC(=O)c2ccc(S(=O)(=O)N3CCCCC3)cc2)cc1	n	n	n	n	x	x
O=C(NNC(=S)Nc1cccc(C(F)(F)F)c1)c1ccc(Cl)cc1Cl	n	n	62	n	59	21
O=C(NN1C(=O)/C(=C/c2cccc(O)c2)SC1=S)c1ccccc1O	n	n	74.6	n	50.5	16.3
N#C/C(=N\Nc1cccc([N+](=O)[O-])c1)C(=O)c1ccc(Br)cc1	n	n	75.9	n	87.0	52.4
COc1cc([N+](=O)[O-])cc(/C=N/NC(=O)C(C)Nc2cccc3ccccc23)c1O (stereo not drawn)	48	n	79	n	67	30
C#CCNC(=O)C[C@H]1C[C@@]2(C(=O)OC)C(=C[C@H](C3CCCC3)O[C@@H]2C)N(Cc2ccc(Cl)cc2Cl)C1=O	x	x	n	x	x	x
NNC(=O)c1cccc(S(=O)(=O)Nc2cc(Cl)ccc2Cl)c1	n	n	64	n	n	n
CC(C)(C)c1ccc(/C=N/Nc2ccc(C(=O)O)cc2)cc1	n	n	39	n	36	8.8
O=c1cc(-c2ccc(O)c(O)c2)oc2cc(O)cc(O)c12	n	n	n	n	x	x
COc1ccc(-c2ccc3c(n2)CCCN3S(=O)(=O)c2ccccc2)cc1	x	n	n	n	x	x
COc1ccc([C@@H]2CC=C(C(=O)O)[C@H](c3ccccc3)N2S(=O)(=O)c2ccc(C)cc2)cc1OC	n	n	n	n	x	x
CN(Cc1ccccc1)S(=O)(=O)c1cccc(C(=O)OCc2ccc(Oc3ccccc3)cc2)c1	x	x	n	x	x	x
O=C(Nc1c(-c2ccccc2)nc2ncccn12)c1ccc(F)cc1	x	x	n	x	x	x
COc1cccc(-c2nn(-c3ccc(C)cc3)cc2C(=O)N(C)CC(=O)Nc2cccc(F)c2)c1	n	n	n	n	x	x
SMILES	NadD inh	ARFGAP1 inh	rCAG binder	ASAP1 GAP inh	rCAG bind conf	dCAG dye counter	others
O=C1CCC(=O)c2ccc3c4c(ccc1c24)CC3	n	n	49	n	n	n
COc1ccc(-c2cccc3c2C2CC3CCN2C(=O)OCc2ccccc2)cc1 (stereo not drawn)	n	n	n	n	x	x
Cc1c(NC(=O)/C(C#N)=C/c2ccc(-c3cccc(Cl)c3)o2)c(=O)n(-c2ccccc2)n1C	n	n	n	n	x	x
O=Nc1c(O)ccc2cc(S(=O)(=O)O)ccc12	n	x	x	x	x	x
CN1C(=O)/C(=C\c2ccccc2OCc2ccccc2)SC1=S	n	n	n	n	x	x
COC/C=C/C1=CC2=CC(=O)C(C)(OC(=O)C3CCCC3)C(=O)C2=CO1 (stereo not drawn)	n	n	50	n	n	15
Cc1ccc(S(=O)(=O)N2[C@@H](c3ccc(Cl)cc3)C(C(=O)O)=CC[C@H]2c2cccs2)cc1	n	n	67	n	54	17
Cc1cc(C)nc(NS(=O)(=O)c2ccc(NC(=O)C3(c4ccc([N+](=O)[O-])cc4)CCCC3)cc2)n1	n	n	40	n	n	9.0
Cc1ccc(S(=O)(=O)N2[C@@H](c3ccc(C(C)(C)C)cc3)C(C(=O)O)=CC[C@H]2c2cccs2)cc1	n	n	81	n	73	34	DNA CAG DR=9.5
O=C(NCc1ccc(F)cc1F)[C@@H]1CCCN1C(=O)[C@@H]1CCCN1C(=O)c1ccccc1	n	n	n	n	x	x
Fc1ccc(-c2n[nH]c(=S)n2N=Cc2ccc(OCc3ccccc3)cc2)cc1	x	x	66.8	x	46.7	16.7
O=C(O)c1[nH]c2ccccc2c1C(c1ccccc1)c1c(C(=O)O)[nH]c2ccccc12	n	n	70	n	47	15
COc1cc(C)c(C(=O)Oc2cc(C)c(C(=O)O)c(O)c2C)c(OC)c1C	n	n	52	n	55	17
S=c1[nH]nc(COc2ccccc2)n1/N=C/C(Cl)=C/c1ccccc1	n	n	52	n	72	34	DNA CAG DR=n
CC(C)(C)c1ccc(CC(=O)N2CCC2(C)C(=O)NS(=O)(=O)c2cccc(F)c2)cc1 (stereo not drawn)	n	n	39	n	n	5.4
O=C(N/N=C/c1cc(Br)cc([N+](=O)[O-])c1O)c1ccc(NC(=O)c2ccc(F)cc2)cc1	54	n	43	n	78	41
O=S(=O)(Nc1cc(Cl)ccc1-n1cncn1)c1cc(Br)ccc1Br	n	n	57	n	56	21
COC(=O)c1cc2c(c3c4cc(C)ccc4n(S(=O)(=O)c4ccccc4)c13)C(=O)N(Cc1ccc(C(F)(F)F)cc1)C2	x	n	n	n	x	x
COc1ccc(C2Nc3ccccc3C(=O)N2Cc2ccco2)cc1COc1ccc([N+](=O)[O-])cc1 (stereo not drawn)	n	n	n	n	x	x
O=C(COc1ccc2c(-c3ccccc3)cc(=O)oc2c1)N[C@@H](Cc1c[nH]c2ccc(O)cc12)C(=O)O	n	n	37	n	39	13
CN(Cc1ccccc1)S(=O)(=O)c1cccc(C(=O)OCc2cccc(C(F)(F)F)c2)c1	x	x	n	x	x	x
Cc1ccc(S(=O)(=O)/N=C2\C=C(Nc3cccc(C(=O)O)c3)C(=O)c3ccccc32)cc1	n	n	47	n	n	4.7
Cn1cc(C(=O)Nc2ccc(F)c(Cl)c2)cn1	n	n	n	n	x	x
